pIC50: −log10 of the molar value.
Legend:
[1] = Drug accumulation in human HT-29 cells at 500 nM incubated for 30 mins by fluorescence based analysis; assay type: ADME, cell-based; conditions: ht-29, 0.5 h, 0.5 µM
In short: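 Live-cell imaging in HT29 cells seeded at 20.000 per well and grown 48 h, then switched to phenol-red-free RPMI 1640. Co-treated with compound at 500 nM, HypoxySense 680 (1:2000, CAIX probe) and Hoechst 33342 nuclear stain. Imaged after 30 min by fluorescence microscopy at Ex/Em 385/425 nm (Hoechst), 555/592 nm (compounds) and 630/681 nm (HypoxySense).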

[2] = Resistance index, ratio of IC50 for human A2780cis cells to IC50 for human A2780cis cells; assay type: functional; conditions: in the assay text read “to IC50 for human A2780 cells” for “to IC50 for human A2780cis cells”
In short: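 Resistance index calculated as the ratio of the 72 h SRB IC50 in A2780cis to that in parental A2780.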

[3] = Selectivity index, ratio of IC50 for human CCD-18Co cells to IC50 for human A2780cis cells
In short: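 Selectivity index calculated as the ratio of the 72 h SRB IC50 in non-malignant CCD18Co fibroblasts to that in A2780cis.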

[4] = test system: A549; test: Cytotoxicity against human A549 cells incubated for 72 hrs by SRB assay; assay type: functional, cell-based; conditions: A549, 72 h
In short: (§1)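 Cells plated in 96-well format and left 24 h, then exposed to serial dilutions of compound for 72 h; growth read by sulforhodamine B staining. Media held 10 % fetal bovine serum and 1 % penicillin-streptomycin. IC50 taken from dose-response curves, means of 2 independent experiments.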

[5] = Cytotoxicity against human A2780cis cells incubated for 72 hrs by SRB assay; assay type: functional, cell-based; in short: as §1
[6] = test system: MCF7; test: Cytotoxicity against human MCF7 cells incubated for 72 hrs by SRB assay; assay type: functional, cell-based; conditions: MCF7, 72 h
In short: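 Cells plated in 96-well format and left 24 h, then exposed to serial dilutions of compound for 72 h; growth read by sulforhodamine B staining. Media held 10 % fetal bovine serum and 1 % penicillin-streptomycin.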

[7] = test system: A2780; test: Cytotoxicity against human A2780 cells incubated for 72 hrs by SRB assay; assay type: functional, cell-based; conditions: A2780, 72 h; in short: as §1
[8] = Cytotoxicity against human CCD-18Co cells incubated for 72 hrs by SRB assay; assay type: toxicity, cell-based; in short: as §1
[9] = test system: HT-29; test: Cytotoxicity against human HT-29 cells incubated for 72 hrs by SRB assay; assay type: functional, cell-based; conditions: HT-29, 72 h; in short: as §1

Structure (SMILES) | Drug uptake [1] | Ratio IC50 [2] | Ratio IC50 [3] | pIC50 [4] | pIC50 [5] | pIC50 [6] | pIC50 [7] | IC50 at 72 h [8] [nM] | pIC50 [9]
CCN(CC)c1ccc2c(-c3ccccc3C(=O)N3CCN(C(=O)c4ccc(CCSc5c(F)c(F)c(S(N)(=O)=O)c(NC6CCCCCCCCCCC6)c5F)cc4)CC3)c3ccc(=[N+](CC)CC)cc-3oc2c1.[Cl-] | Active | 1.87 | 1.22 | 6.23 | 6.35 | 6.59 | 6.62 | 550 | 6.49
CCN(CC)c1ccc2c(-c3ccccc3C(=O)N3CCN(C(=O)c4ccc(CCSc5c(F)c(F)c(S(N)(=O)=O)c(NC[C@]6(C)CCC[C@]7(C)c8ccc(C(C)C)cc8CC[C@@H]67)c5F)cc4)CC3)c3ccc(=[N+](CC)CC)cc-3oc2c1.[Cl-] | Active | 1.21 | 2.22 | 6.15 | 6.34 | 6.39 | 6.42 | 1020 | 6.28
COc1cccc2c1C(=O)c1c(O)c3c(c(O)c1C2=O)C[C@@](O)(C(=O)CO)C[C@@H]3O[C@H]1C[C@H](N)[C@H](O)[C@H](C)O1 [DOXORUBICIN] |  |  |  | 7.64 | 7.00 |  |  | 269 | 7.07

From ChEMBL document CHEMBL5608190, “Dehydroabietylamine-substituted trifluorobenzene sulfonamide rhodamine B hybrids as anticancer agents overcoming drug resistance” (Eur J Med Chem, 2024)
